# ChEMBL document CHEMBL1143558, “Discovery of a novel series of peroxisome proliferator-activated receptor alpha/gamma dual agonists for the treatment of type 2 diabetes and dyslipidemia” (J Med Chem, 2005)
# Assays:
# [1] = biological target: T1, Peroxisome proliferator-activated receptor alpha (Homo sapiens, UniProt Q07869); assay: Inhibition of human Peroxisome proliferator activated receptor alpha binding
# T1 sequence (Q07869 whole entry): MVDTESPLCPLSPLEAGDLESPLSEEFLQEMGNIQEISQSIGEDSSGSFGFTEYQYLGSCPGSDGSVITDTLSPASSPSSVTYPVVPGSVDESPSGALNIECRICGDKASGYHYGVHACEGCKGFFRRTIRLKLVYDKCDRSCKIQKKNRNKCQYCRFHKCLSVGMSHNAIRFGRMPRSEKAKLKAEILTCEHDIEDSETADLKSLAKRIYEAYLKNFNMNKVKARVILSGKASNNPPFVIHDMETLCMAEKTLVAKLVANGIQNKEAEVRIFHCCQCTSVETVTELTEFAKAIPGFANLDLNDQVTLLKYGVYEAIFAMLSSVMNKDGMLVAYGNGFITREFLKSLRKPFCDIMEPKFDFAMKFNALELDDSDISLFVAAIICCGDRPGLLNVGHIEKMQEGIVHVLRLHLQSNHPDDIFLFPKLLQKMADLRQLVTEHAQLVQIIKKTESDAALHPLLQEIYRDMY
# [2] = biological target: T2, Peroxisome proliferator-activated receptor gamma (Homo sapiens, UniProt P37231); assay: Inhibition of human Peroxisome proliferator activated receptor gamma binding
# T2 sequence (P37231 whole entry): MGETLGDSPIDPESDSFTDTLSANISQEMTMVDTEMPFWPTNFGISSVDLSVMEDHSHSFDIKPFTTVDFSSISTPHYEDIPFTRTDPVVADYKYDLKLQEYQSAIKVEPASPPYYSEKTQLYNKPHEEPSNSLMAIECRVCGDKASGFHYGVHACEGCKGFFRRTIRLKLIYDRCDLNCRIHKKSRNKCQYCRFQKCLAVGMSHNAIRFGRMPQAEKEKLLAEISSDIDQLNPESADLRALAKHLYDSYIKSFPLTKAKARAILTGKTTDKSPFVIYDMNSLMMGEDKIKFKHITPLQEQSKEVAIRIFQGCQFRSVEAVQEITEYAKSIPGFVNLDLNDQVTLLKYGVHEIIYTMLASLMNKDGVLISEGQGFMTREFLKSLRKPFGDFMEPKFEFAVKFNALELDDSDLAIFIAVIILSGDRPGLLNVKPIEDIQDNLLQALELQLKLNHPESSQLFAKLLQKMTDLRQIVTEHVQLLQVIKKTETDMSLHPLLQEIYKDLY
# [3] = biological target: T1, Peroxisome proliferator-activated receptor alpha; assay: Effective concentration against human Peroxisome proliferator activated receptor alpha in Gal4 transactivation assay; Not active at 3 uM
# Method in brief: (§1)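 Chimeric GAL4-hPPARα or GAL4-hPPARγ transactivation assay in transiently transfected COS-1 cells. Compounds were titrated up to 3 µM, the highest concentration tested. […] "Not active" means no activity at 3 µM.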
# [4] = biological target: T2, Peroxisome proliferator-activated receptor gamma; assay: Effective concentration against human Peroxisome proliferator activated receptor gamma in Gal4 transactivation assay; Not active at 3 uM; method in brief: as §1
# [5] = biological target: T2, Peroxisome proliferator-activated receptor gamma; assay: Maximal effect against human Peroxisome proliferator activated receptor gamma in Gal4 transactivation assay
# Method in brief: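 Chimeric GAL4-hPPARγ transactivation assay in transiently transfected COS-1 cells. The response is given as percent at 3 µM, the mean of n = 3.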
# [6] = biological target: T1, Peroxisome proliferator-activated receptor alpha; assay: Effective concentration against human Peroxisome proliferator activated receptor alpha in Gal4 transactivation assay
# [7] = biological target: T2, Peroxisome proliferator-activated receptor gamma; assay: Effective concentration against human Peroxisome proliferator activated receptor gamma in Gal4 transactivation assay
# [8] = biological target: T3, Peroxisome proliferator-activated receptor alpha (Mus musculus, UniProt P23204); assay: Agonist activity against mouse Peroxisome proliferator activated receptor alpha; format: functional
# T3 sequence (P23204 whole entry): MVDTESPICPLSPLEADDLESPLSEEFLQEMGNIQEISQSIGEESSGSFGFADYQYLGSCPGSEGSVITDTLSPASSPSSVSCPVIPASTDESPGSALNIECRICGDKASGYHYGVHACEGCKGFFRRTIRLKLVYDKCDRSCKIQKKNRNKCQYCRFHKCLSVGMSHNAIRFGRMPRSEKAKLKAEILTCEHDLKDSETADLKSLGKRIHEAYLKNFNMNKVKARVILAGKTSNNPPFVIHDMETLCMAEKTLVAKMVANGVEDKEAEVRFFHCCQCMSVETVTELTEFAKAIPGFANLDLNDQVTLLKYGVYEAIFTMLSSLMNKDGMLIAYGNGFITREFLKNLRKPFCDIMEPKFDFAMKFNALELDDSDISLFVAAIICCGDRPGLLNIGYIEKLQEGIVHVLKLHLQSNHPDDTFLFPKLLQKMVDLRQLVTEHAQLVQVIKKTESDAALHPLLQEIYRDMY
# Method in brief: (§2)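 Chimeric GAL4 fusions carrying the PPARα receptor from dog, hamster or mouse, constructed like the human transactivation assay. Run in transiently transfected COS-1 cells, with agonist activity read as EC50.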
# [9] = biological target: T4, Peroxisome proliferator-activated receptor alpha (Canis lupus familiaris, UniProt Q95N78); assay: Agonist activity against dog Peroxisome proliferator activated receptor alpha; format: functional; method in brief: as §2
# T4 sequence (Q95N78 whole entry): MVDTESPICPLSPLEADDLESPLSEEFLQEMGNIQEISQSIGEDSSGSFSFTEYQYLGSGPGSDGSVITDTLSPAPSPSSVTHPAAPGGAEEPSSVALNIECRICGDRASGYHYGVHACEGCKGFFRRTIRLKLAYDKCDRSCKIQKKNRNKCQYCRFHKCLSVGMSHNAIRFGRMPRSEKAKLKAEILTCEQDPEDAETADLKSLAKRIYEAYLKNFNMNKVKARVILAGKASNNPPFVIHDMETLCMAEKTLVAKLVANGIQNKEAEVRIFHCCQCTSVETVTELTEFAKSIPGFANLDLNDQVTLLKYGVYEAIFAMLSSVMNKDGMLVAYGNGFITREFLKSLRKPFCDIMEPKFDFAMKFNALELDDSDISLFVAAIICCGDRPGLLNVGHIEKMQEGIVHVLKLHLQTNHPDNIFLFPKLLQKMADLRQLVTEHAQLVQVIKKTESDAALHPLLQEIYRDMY
IC50 [1] [nM],IC50 [2] [nM],EC50 [3],EC50 [4],Emax [5] [%],EC50 [6] [nM],EC50 [7] [nM],EC50 [8] [nM],EC50 [9] [nM],SMILES
> 50000,> 15000,Not Active,Not Active,,,,,,CCCc1cc2c(C(F)(F)F)noc2c(CCC)c1OCC(C)(C)C(=O)O
1030,> 10000,,,21,620,,,,CCCc1cc2c(C(F)(F)F)noc2c(CCC)c1OC(C)C(=O)O (configuration not stated)
480,1220,,,,10,1300,,,CCCc1cc(C(=O)CC)cc(CCC)c1OC(C)(C)C(=O)O
1510,1620,,,,60,1100,,,CCCc1cc2c(OC)noc2c(CCC)c1OC(C)(C)C(=O)O
230,1580,,,25,300,,180,550,CCCc1cc2c(C(F)(F)F)noc2c(CCC)c1OC(C)(C)C(=O)O
> 10000,> 10000,Not Active,Not Active,,,,,,CCCc1c(OC(C)(C)C(=O)O)ccc2c(C(F)(F)F)noc12
100,> 15000,,,26,750,,,,CCCc1cc2c(C(F)(F)F)noc2c(CCC)c1OC(C)(CC)C(=O)O (configuration not stated)
35000,,,,,15000,,,,CC(C)(Oc1ccc(C(=O)c2ccc(Cl)cc2)cc1)C(=O)O [FENOFIBRIC ACID]
